ChEMBL document CHEMBL2203235, “Optimization of a natural product-based class of γ-secretase modulators” (J Med Chem, 2012)
Each block holds one compound with its values, some of them ahead of it.

Key:
[1] = Plasma concentration in CD1 mouse at 1 mg/kg, iv at 6 hrs
[2] = Modulation of gamma secretase in CHO-2B7 cells assessed as reduction in amyloid beta 40 level after 5 hrs by MSD ELISA; assay type: cell-based; conditions: Cricetulus griseus, CHO-2B7, 5 h
Liver microsomes [3] = test: Metabolic stability in human liver microsomes at 1 uM after 60 mins by LC/MS/MS analysis; conditions: 1 h
[4] = Modulation of gamma secretase in CHO-2B7 cells assessed as reduction in amyloid beta 42 level after 5 hrs by MSD ELISA; assay type: cell-based; conditions: Cricetulus griseus, CHO-2B7, 5 h
[5] = Drug uptake in CD1 mouse brain at 1 mg/kg, iv at 6 hrs
[6] = Ratio of drug uptake in brain to plasma in CD1 mouse at 1 mg/kg, iv at 6 hrs; conditions: brain and plasma
[7] = (§1) Metabolic stability in human liver microsomes assessed as compound remaining at 1 uM at 60 mins by LC/MS/MS analysis in absence of NADPH; assay type: ADME, Microsome; conditions: liver microsomes, read-out: Stability
How it was run: (§2)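 Human liver microsomes were run without NADPH as a qualitative read of susceptibility to enzymatic hydrolysis. The read-out was percent parent remaining at 60 min.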

CHO-2B7 [8] = test: Modulation of gamma secretase in CHO-2B7 cells assessed as reduction in amyloid beta 42 level at 20 uM after 5 hrs by MSD ELISA; assay type: cell-based; design: scale not given: the % may be the effect or the level left; conditions: Cricetulus griseus
CHO-2B7 [9] = test: Modulation of gamma secretase in CHO-2B7 cells assessed as reduction in amyloid beta 40 level at 20 uM after 5 hrs by MSD ELISA; assay type: cell-based; design: scale not given: the % may be the effect or the level left; conditions: Cricetulus griseus
[10] = Modulation of gamma-secretase assessed as reduction in amyloid beta 40 level by cell based assay
[11] = Modulation of gamma-secretase assessed as increase in amyloid beta 38 level at 800 nM by cell based assay relative to control
[12] = Modulation of gamma-secretase assessed as reduction in amyloid beta 42 level by cell based assay
CHO-2B7 [13] = test: Modulation of gamma secretase in CHO-2B7 cells assessed as reduction in amyloid beta 40 level at 4 mM after 5 hrs by MSD ELISA; assay type: cell-based; design: scale not given: the % may be the effect or the level left; conditions: Cricetulus griseus
[14] = Metabolic stability in human liver microsomes assessed as compound remaining at 1 uM at 60 mins by LC/MS/MS analysis in presence of NADPH; assay type: ADME, Microsome; conditions: read-out: Stability
[15] = Ratio of drug uptake in brain to plasma in CD1 mouse at 3 mg/kg, iv at 6 hrs; assay type: ADME, organism-based; design: dose 3 mg/kg, route intravenous; conditions: brain and plasma, read-out: BPR
How it was run: (§3)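 CD-1 mice dosed by the IV route. Plasma and brain drug concentrations were measured at 6 h post dose, or at 2 h for one analogue. The brain-to-plasma ratio was calculated from these concentrations and used to rank CNS penetration.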

[16] = Plasma concentration in CD1 mouse at 3 mg/kg, iv at 6 hrs; assay type: ADME, organism-based; design: dose 3 mg/kg, route intravenous; how it was run: as §3
[17] = Drug uptake in CD1 mouse brain at 3 mg/kg, iv at 6 hrs; assay type: ADME, organism-based; design: dose 3 mg/kg, route intravenous; conditions: read-out: Drug uptake; how it was run: as §3
Liver microsomes [18] = test: as §1; assay type: ADME, Microsome; conditions: microsomes, 1 h, 1 µM; how it was run: as §2

SMILES: CCO[C@@H]([C@H]1C[C@@H](C)[C@H]2[C@H](O1)[C@H](O)[C@@]1(C)[C@@H]3CC[C@H]4C(C)(C)[C@@H](OC(=O)N5CCN(C)CC5)CC[C@@]45C[C@@]35CC[C@]21C)C(C)(C)O
- concentration at 6 h [1]: 95 nM
- IC50 [2]: 5000 nM
- Stability (Liver microsomes [3]): Stable
- IC50 [4]: 68 nM
- concentration at 6 h [5]: 12 nM
- Kp at 6 h [6]: 0.13

SMILES: CC(C)[C@@H](OC(N)=O)[C@H]1C[C@@H](C)[C@H]2[C@H](O1)[C@H](O)[C@@]1(C)[C@@H]3CC[C@H]4C(C)(C)[C@@H](OC(=O)N5CCC5)CC[C@@]45C[C@@]35CC[C@]21C
- remaining at 1 h, 1 µM [7]: 106%
- Activity (CHO-2B7 [8]): 40%
- Activity (CHO-2B7 [9]): 15%

- IC50 [10]: 280 nM
- IC50 [12]: 62 nM
SMILES: COc1cc(/C=C2\CCCN([C@@H](C)c3ccc(F)cc3)C2=O)ccc1-n1cnc(C)c1
- Activity [11]: 280%

- Stability (Liver microsomes [3]): Stable
- IC50 [4]: 270 nM
SMILES: CCO[C@@H]([C@H]1C[C@@H](C)[C@H]2[C@H](O1)[C@H](O)[C@@]1(C)[C@@H]3CC[C@H]4C(C)(C)[C@@H](O[C@H]5CN(CC(=O)N(C)C)CCO5)CC[C@@]45C[C@@]35CC[C@]21C)C(C)(C)O
- Activity (CHO-2B7 [13]): 38%

SMILES: CCO[C@@H]([C@H]1C[C@@H](C)[C@H]2[C@H](O1)[C@H](O)[C@@]1(C)[C@@H]3CC[C@H]4C(C)(C)[C@@H](OC(=O)N5CCN(CCOC)CC5)CC[C@@]45C[C@@]35CC[C@]21C)C(C)(C)O
- concentration at 6 h [1]: 261 nM
- Stability (Liver microsomes [3]): Stable
- IC50 [4]: 320 nM
- concentration at 6 h [5]: 8 nM
- Kp at 6 h [6]: 0.03
- Activity (CHO-2B7 [9]): 51%

SMILES: CCO[C@@H]([C@H]1C[C@@H](C)[C@H]2[C@H](O1)[C@H](O)[C@@]1(C)[C@@H]3CC[C@H]4C(C)(C)[C@@H](OC(=O)N(C)C5CN(C)C5)CC[C@@]45C[C@@]35CC[C@]21C)C(C)(C)O
- concentration at 6 h [1]: 566 nM
- IC50 [2]: 4300 nM
- Stability (Liver microsomes [3]): Stable
- IC50 [4]: 61 nM
- concentration at 6 h [5]: 56 nM
- Kp at 6 h [6]: 0.1

- remaining at 1 h, 1 µM [7]: 115%
SMILES: C[C@@H]1C[C@H]([C@H](OC(=O)N(C)C)C(C)(C)O)O[C@H]2[C@H]1[C@@]1(C)CC[C@@]34C[C@@]35CC[C@H](O)C(C)(C)[C@@H]5CC[C@H]4[C@]1(C)[C@H]2O
- Activity (CHO-2B7 [8]): 53%

SMILES: CC(=O)O[C@@H]([C@H]1C[C@@H](C)[C@H]2[C@H](O1)[C@H](O)[C@@]1(C)[C@@H]3CC[C@H]4C(C)(C)[C@@H](O[C@H]5CNCCO5)CC[C@@]45C[C@@]35CC[C@]21C)C(C)(C)O
- remaining at 1 h, 1 µM [7]: 7%
- IC50 [2]: 2200 nM
- IC50 [4]: 70 nM
- remaining at 1 h, 1 µM [14]: 3%

- remaining at 1 h, 1 µM [7]: 107%
- IC50 [4]: ≥ 20000 nM
- remaining at 1 h, 1 µM [14]: 81%
SMILES: C[C@@H]1C[C@H]([C@H](O)C(C)(C)O)O[C@H]2[C@H]1[C@@]1(C)CC[C@@]34C[C@@]35CC[C@H](O[C@H]3CN(C6COC6)CCO3)C(C)(C)[C@@H]5CC[C@H]4[C@]1(C)[C@H]2O

SMILES: CCO[C@@H]([C@H]1C[C@@H](C)[C@H]2[C@H](O1)[C@H](O)[C@@]1(C)[C@@H]3CC[C@H]4C(C)(C)[C@@H](O[C@H]5CNCCO5)CC[C@@]45C[C@@]35CC[C@]21C)C(C)(C)O
- Kp at 6 h [15]: 1.67
- remaining at 1 h, 1 µM [7]: 28%
- IC50 [2]: 1400 nM
- Stability (Liver microsomes [3]): Stable
- IC50 [4]: 91 nM
- concentration at 6 h [16]: 192 nM
- concentration at 6 h [17]: 320 nM

SMILES: CC(=O)O[C@@H]([C@H]1C[C@@H](C)[C@H]2[C@H](O1)[C@H](O)[C@@]1(C)[C@@H]3CC[C@H]4C(C)(C)[C@@H](OC(=O)NC5CNC5)CC[C@@]45C[C@@]35CC[C@]21C)C(C)(C)O
- remaining at 1 h, 1 µM [7]: 21%
- IC50 [2]: 15000 nM
- IC50 [12]: 47 nM
- IC50 [4]: 47 nM

SMILES: CC(C)[C@@H](OC(=O)N(C)C)[C@H]1C[C@@H](C)[C@H]2[C@H](O1)[C@H](O)[C@@]1(C)[C@@H]3CC[C@H]4C(C)(C)[C@@H](OC(=O)N5CCC5)CC[C@@]45C[C@@]35CC[C@]21C
- Stability (Liver microsomes [18]): 127%
- Activity (CHO-2B7 [8]): 0%
- Activity (CHO-2B7 [9]): 0%

SMILES: CCO[C@@H]([C@H]1C[C@@H](C)[C@H]2[C@H](O1)[C@H](O)[C@@]1(C)[C@@H]3CC[C@H]4C(C)(C)[C@@H](O[C@H]5CN(C)CCO5)CC[C@@]45C[C@@]35CC[C@]21C)C(C)(C)O
- concentration at 6 h [1]: 21 nM
- IC50 [2]: 4500 nM
- Stability (Liver microsomes [3]): Stable
- IC50 [4]: 250 nM
- concentration at 6 h [5]: 16 nM
- Kp at 6 h [6]: 0.76
